Laboratory results from ChEMBL document CHEMBL4422648, “Synthesis, biological evaluation and mode of action studies of novel amidinourea inhibitors of hepatitis C virus (HCV)” (Bioorg Med Chem Lett, 2019).
Calls of active or inactive are those of the source. The calls are words filed in the database; no cut-off is given here.

What was measured:
Hepatitis C virus [1] = experiment: Antiviral activity against HCV pseudo-particle infected in human HuH7 cells assessed as inhibition of HCV pseudo particles entry at 10 uM preincubated for 1 hr followed by viral infection and measured after 72 hrs by bright-glo luciferase reporter gene assay; format: functional, organism-based; details: Hepacivirus hominis
In short: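 Huh7 cells were pretreated with 10 µM compound for 1 h. They were then infected with HCV pseudo-particles for 3 h in the compound's presence. Entry was detected 72 h post infection; bafilomycin served as the positive control.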

Hepatitis C virus [2] = experiment: Antiviral activity against HCV sub-genomic replicon infected in human Huh7 cells at 10 uM added immediately with viral infection and measured after 24 hrs by bright-glo luciferase reporter gene assay relative to control; format: functional
In short: (§1)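 Huh7 cells were electroporated with HCV subgenomic replicon RNA. Compound at 10 µM was added either immediately at seeding or after 24 h to let replication establish. Luciferase was measured after 24 h of treatment.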

Huh-7 = experiment: Cytotoxicity against human HuH7 cells at 10 uM after 24 hrs by WST-1 assay; format: cell-based; details: huh-7, 24 h
In short: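 Huh7 cells were incubated 24 h with 10 µM of each compound before cell viability was assessed.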

Hepatitis C virus [3] = experiment: Antiviral activity against HCV sub-genomic replicon infected in human Huh7 cells after 2 to 24 hrs by bright-glo luciferase reporter gene assay; format: functional, organism-based; details: Hepacivirus hominis
In short: (§2)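 Time course: Huh7 cells were transfected with HCV replicon RNA (wild-type subgenomic or replication-defective GND) and seeded in the presence of compound. Replication/translation signal was read at 2, 4, 8 and 24 h post transfection and compared with untreated cells at each time point.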

[4] = test system: Internal ribosome entry site (IRES); experiment: Inhibition of HCV IRES transfected in human Huh7 cells assessed as inhibition of IRES-mediated translation after 24 hrs by dual luciferase reporter gene assay relative to control; format: cell-based; details: Hepacivirus hominis; dose or concentration not given here
In short: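 Huh7 cells were co-transfected with a plasmid for firefly luciferase driven by the HCV IRES and a plasmid for Renilla luciferase under the TK promoter, used to normalise transfection efficiency. Cells were exposed to compound for 24 h, then assayed by dual luciferase.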

Hepatitis C virus [5] = experiment: Antiviral activity against HCV JFH-1 infected in human Huh7-J20 cells after 72 hrs by SEAP based assay; format: functional, organism-based, Hepacivirus hominis; details: JFH-1, Huh7-J20, 72 h
In short: (§3)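 HCVcc (JFH-1 clone) inoculated onto Huh7-J20 cells for 3 h. Infected cells were then exposed for 72 h to a dose range starting at 30 µM with 1:3 serial dilutions. Viral replication was read after harvest, and cell viability was measured in parallel.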

Hepatitis C virus [6] = experiment: Antiviral activity against HCV replicon infected in human Huh7 cells assessed as reduction in NS5A level after 8 to 24 hrs by Western blot analysis; format: functional, organism-based; details: Hepacivirus hominis
In short: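 After transfection with HCV replicon RNA, Huh7 cells were treated immediately for 8 or 24 h. Lysates were probed by western blot for NS5A and for unprocessed polyprotein.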

Hepatitis C virus [7] = experiment: Antiviral activity against HCV sub-genomic replicon infected in human Huh7 cells at 10 uM added 24 hrs after viral infection and measured after 24 hrs by bright-glo luciferase reporter gene assay relative to control; format: functional, Hepacivirus hominis; in short: as §1
Hepatitis C virus [8] = experiment: Antiviral activity against HCV sub-genomic replicon infected in human Huh7-J20 cells after 24 hrs by bright-glo luciferase reporter gene assay; format: functional, organism-based
In short: (§4)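 Subgenomic replicon RNA was electroporated into cells, which were exposed for 24 h to a dose range from 30 µM in 1:3 dilutions. Replication was read by luciferase, with cell viability measured alongside.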

Hepatitis C virus [9] = experiment: Antiviral activity against HCV replicon infected in human Huh7 cells after 8 to 24 hrs by Western blot analysis; details: Hepacivirus hominis
Hepatitis C virus [10] = experiment: Antiviral activity against HCV replicon infected in human Huh7-J17 cells after 24 hrs by bright-glo luciferase reporter gene assay relative to control; format: functional, Hepacivirus hominis
[11] = Cytotoxicity against human Huh7-J20 cells infected with HCV sub-genomic replicon assessed as reduction in cell viability up to 30 uM after 24 hrs by WST-1 assay; format: cell-based; in short: as §4
Hepatitis C virus [12] = experiment: Antiviral activity against HCV replication defective replicon infected in human Huh7 cells after 2 to 8 hrs by bright-glo luciferase reporter gene assay; format: functional, organism-based; details: Hepacivirus hominis; in short: as §2
[13] = Cytotoxicity against human Huh7-J20 cells infected with HCV JFH-1 after 72 hrs by WST-1 assay; format: cell-based; in short: as §3

Question: For C=CCNC(=O)NC(=N)NCCCCNC(=O)c1ccccc1, which Activity (Hepatitis C virus [1]) is on record?
Answer: inactive

Question: And the Activity (Hepatitis C virus [2]; Hepacivirus hominis)?
Answer: inactive

Question: What about the Activity (Huh-7) of the same compound?
Answer: Non-Toxic

Question: For C=CCNC(=N)NCCCCCCCCNC(=N)NCC=C, which Activity (Hepatitis C virus [1]) is on record?
Answer: inactive

Question: And the Activity (Hepatitis C virus [2]; Hepacivirus hominis)?
Answer: inactive

Question: What about the Activity (Huh-7) of the same compound?
Answer: Non-Toxic

Question: For C=CCNC(=O)NC(=N)NCCCCNCCCNC(=N)NC(=O)NCC=C, which Activity (Hepatitis C virus [1]) is on record?
Answer: inactive

Question: What about the Activity (Hepatitis C virus [2]; Hepacivirus hominis) of the same compound?
Answer: inactive

Question: And the Activity (Huh-7)?
Answer: Non-Toxic

Question: For C=CCNC(=O)NC(=N)NCCCN(C)CCCCN(C)CCCNC(=N)NC(=O)NCC=C, which Activity (Hepatitis C virus [1]) is on record?
Answer: inactive

Question: And the Activity (Hepatitis C virus [2]; Hepacivirus hominis)?
Answer: inactive

Question: And the Activity (Huh-7)?
Answer: Non-Toxic

Question: For C#CCNC(=N)NCCCCCCNCCCCCCNC(=N)NCC#C, which Activity (Hepatitis C virus [1]) is on record?
Answer: inactive

Question: What about the Activity (Hepatitis C virus [2]; Hepacivirus hominis) of the same compound?
Answer: inactive

Question: What about the Activity (Huh-7) of the same compound?
Answer: Non-Toxic

Question: For N=C(NCCCCCCCCNC(=N)NCc1ccccc1)NCc1ccccc1, which Activity (Hepatitis C virus [1]) is on record?
Answer: inactive

Question: And the Activity (Hepatitis C virus [2]; Hepacivirus hominis)?
Answer: inactive

Question: And the Activity (Huh-7)?
Answer: Non-Toxic

Question: For CO/C1=C\C(C)=C\[C@@H](C)[C@@H](O)[C@@H](C)C/C(C)=C/C=C/[C@H](OC)[C@@H]([C@@H](C)[C@@H](O)[C@H](C)[C@@]2(O)C[C@@H](O)[C@H](C)[C@@H](C(C)C)O2)OC1=O, which Activity (Hepatitis C virus [1]) is on record?
Answer: Active

Question: With C=CCNC(=O)NC(=N)NCCCCNC(=N)NC(=O)NCC=C as the compound, how does the Activity (Hepatitis C virus [1]) read?
Answer: inactive

Question: And the Activity (Hepatitis C virus [2]; Hepacivirus hominis)?
Answer: inactive

Question: And the Activity (Huh-7)?
Answer: Non-Toxic

Question: With C=CCNC(=O)NC(=N)NCCCCN as the compound, how does the Activity (Hepatitis C virus [1]) read?
Answer: inactive

Question: And the Activity (Hepatitis C virus [2]; Hepacivirus hominis)?
Answer: inactive

Question: And the Activity (Huh-7)?
Answer: Non-Toxic

Question: With C=CCNC(=N)NCCCCCCNCCCCCCNC(=N)NCC=C as the compound, how does the Activity (Hepatitis C virus [1]) read?
Answer: inactive

Question: And the Activity (Hepatitis C virus [2]; Hepacivirus hominis)?
Answer: inactive

Question: And the Activity (Huh-7)?
Answer: Non-Toxic

Question: Which Activity (Hepatitis C virus [1]) does the source give for C=CCNC(=O)NC(=N)NCCCNCCCCNCCCNC(=N)NC(=O)NCC=C here?
Answer: inactive

Question: What about the Activity (Hepatitis C virus [3]) of the same compound?
Answer: Active

Question: And the inhibition [4]?
Answer: 40%

Question: And the IC50 (Hepatitis C virus [5])?
Answer: 12.3 µM

Question: What about the Activity (Hepatitis C virus [6]) of the same compound?
Answer: Active

Question: What about the Activity (Hepatitis C virus [7]) of the same compound?
Answer: 45%

Question: And the Activity (Hepatitis C virus [8]; Hepacivirus hominis)?
Answer: Dose-dependent effect

Question: And the IC50 (Hepatitis C virus [8]; Huh7-J20, 24 h)?
Answer: 2.65 µM

Question: What about the Activity (Hepatitis C virus [9]) of the same compound?
Answer: Active

Question: What about the Activity (Hepatitis C virus [2]) of the same compound?
Answer: 90%

Question: And the Activity (Huh-7)?
Answer: Non-Toxic

Question: And the Activity (Hepatitis C virus [10])?
Answer: 45%

Question: And the Activity [11]?
Answer: Non-Toxic

Question: And the Activity (Hepatitis C virus [12])?
Answer: Active

Question: And the CC50 at 72 h [13]?
Answer: 81.1 µM
